Measurements collected from several papers.
Target: Phosphatidylinositol 4,5-bisphosphate 3-kinase catalytic subunit delta isoform (PIK3CD, Homo sapiens, UniProt O00329)
Sequence (O00329 1-1044, as in one of the studies): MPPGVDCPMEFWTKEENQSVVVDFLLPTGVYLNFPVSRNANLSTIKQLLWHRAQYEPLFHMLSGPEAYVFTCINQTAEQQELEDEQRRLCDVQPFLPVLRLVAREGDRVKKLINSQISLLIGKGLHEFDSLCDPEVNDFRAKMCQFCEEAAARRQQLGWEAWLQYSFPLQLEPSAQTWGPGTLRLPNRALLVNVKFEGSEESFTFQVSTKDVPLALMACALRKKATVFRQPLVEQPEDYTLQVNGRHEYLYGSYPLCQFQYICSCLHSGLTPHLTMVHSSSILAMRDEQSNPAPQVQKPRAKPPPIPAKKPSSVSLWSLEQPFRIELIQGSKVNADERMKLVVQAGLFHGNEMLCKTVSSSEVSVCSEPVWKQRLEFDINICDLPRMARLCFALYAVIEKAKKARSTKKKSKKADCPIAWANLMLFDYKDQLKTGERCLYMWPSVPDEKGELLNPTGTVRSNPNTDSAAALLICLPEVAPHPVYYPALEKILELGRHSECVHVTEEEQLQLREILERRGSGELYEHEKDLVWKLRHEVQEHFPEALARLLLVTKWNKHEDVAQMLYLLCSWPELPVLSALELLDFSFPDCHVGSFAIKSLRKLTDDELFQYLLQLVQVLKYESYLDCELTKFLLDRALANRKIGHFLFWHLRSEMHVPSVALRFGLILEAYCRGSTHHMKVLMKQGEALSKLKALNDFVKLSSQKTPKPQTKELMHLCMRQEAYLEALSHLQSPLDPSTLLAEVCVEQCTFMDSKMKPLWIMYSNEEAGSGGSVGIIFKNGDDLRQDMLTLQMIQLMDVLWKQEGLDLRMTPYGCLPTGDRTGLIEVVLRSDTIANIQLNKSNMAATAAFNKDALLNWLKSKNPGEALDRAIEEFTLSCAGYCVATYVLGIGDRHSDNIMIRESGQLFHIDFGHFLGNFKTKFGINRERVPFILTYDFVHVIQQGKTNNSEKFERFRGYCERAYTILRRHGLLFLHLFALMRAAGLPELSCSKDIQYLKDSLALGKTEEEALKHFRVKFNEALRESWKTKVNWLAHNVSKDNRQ

Structure (SMILES) | test | conditions | remaining binding [%]
O=C(c1ccc(Nc2ncc(Cl)c(-c3ccc(Cl)s3)n2)cc1)N1CCC(N2CCCC2)CC1 | binding, competition with immobilised ligand | 1 µM | 100
CNC(=O)[C@@H]1CC[C@@H](n2c(-c3ccc4cnccc4c3)nc3ccc(C(=O)NCc4cccc(C(N)=O)c4)cc32)C1 | binding, competition with immobilised ligand | 1 µM | 100
C[C@@H]1CCN(c2nccc(-c3cnn4ncccc34)n2)C1 | binding | 1 µM | 100
O=C(NCCCN1CCOCC1)c1ccc(Nc2nccc(-c3cc4ccccc4s3)n2)cc1 | binding, competition with immobilised ligand | 1 µM | 56
CN(C)c1nccc(-c2cnc3ncccn23)n1 | binding | 1 µM | 50
CCc1ccccc1C(=O)Nc1n[nH]c2c(C)c(F)c(C3C(C#N)=C(C)N(C)C(C)=C3C#N)cc12 | cell-free assay, competition with immobilised ligand | 1 µM | 90
c1cncc(-c2cccc(Nc3nccc(NC4CCCCC4)n3)c2)c1 | binding, competition with immobilised ligand | 10 µM | 88
COc1cnc(Nc2cccc(S(N)(=O)=O)c2)nc1N1CCN(c2ccccc2)CC1 | binding, competition with immobilised ligand | 1 µM | 81
CC1CCCN1c1nccc(-c2cnn3ncccc23)n1 (stereo not drawn) | binding | 1 µM | 100
C=CC(=O)N1CCC(C(=O)NCC(=O)N2CCN(c3nc(-c4cnc(N)nc4C(F)F)nc(N4CCOCC4)n3)CC2)CC1 | binding, competition with immobilised ligand | 1 µM | 19
O=C(NCCCN1CCOCC1)c1ccc(Nc2ncc(Cl)c(-c3ccc(Cl)s3)n2)cc1 | binding, competition with immobilised ligand | 1 µM | 100
C[C@H](NC(=O)c1cnc2n1[C@](C)(Cc1ccc(C#N)cc1)C(=O)N2c1cc(Cl)c(F)c(Cl)c1)C(=O)NC1(c2ccccn2)CC1 | cell-free assay, competition with immobilised ligand | 1 µM | 95
O=C(NCC1CCOCC1)c1n[nH]cc1NC(=O)c1c(F)cccc1F | binding, competition with immobilised ligand | 1 µM | 87
CC1=C(C#N)[C@@H](c2ccc3[nH]nc(C)c3c2)C(C#N)=C(c2ccc(Cl)cc2)N1 | cell-free assay, competition with immobilised ligand | 1 µM | 100
CN(c1nccc(-c2cnn3ncccc23)n1)C1CC1 | binding | 1 µM | 100
Cc1cc(NC(=O)c2cccc(S(F)(F)(F)(F)F)c2)cc(-n2ccn3nc(-c4cccnc4)cc23)c1 | cell-free assay, competition with immobilised ligand | 1 µM | 100
CN(C)c1nccc(-c2cnn3ncccc23)n1 | binding | 1 µM | 85
CSc1cccnc1N1CCN(Cc2nc3ccccc3[nH]2)CC1 | cell-free assay, competition with immobilised ligand | 1 µM | 100
Nc1ncc2c(n1)-c1c([nH]c3ccc(C#CC4CC4)cc13)CCCC2 | binding, competition with immobilised ligand | 1 µM | 70
N[C@@H]1CCN(c2nccc(-c3cnn4ncccc34)n2)C1 | binding | 1 µM | 100
CN(c1ccnc(CNc2nc(Nc3ccc4c(c3)CC(=O)N4)ncc2C(F)(F)F)n1)S(C)(=O)=O | cell-free assay, competition with immobilised ligand | 1 µM | 77
